{
  "source": "ChEMBL document CHEMBL3286392",
  "about": "“Iron chelators in photodynamic therapy revisited: synergistic effect by novel highly active thiosemicarbazones” (ACS Med Chem Lett, 2014)",
  "key": {"[1]": {"tested_on": "HCT-116", "assay": "Dark cytotoxicity against human HCT116 cells expressing wild type p53 after 96 hrs by MTT assay", "assay_type": "cell-based", "settings": "HCT-116, 96 h"}, "[2]": {"tested_on": "HCT-116", "assay": "Dark cytotoxicity against p53-deficient human HCT116 cells after 96 hrs by MTT assay", "assay_type": "cell-based", "settings": "HCT-116, 96 h"}, "[3]": {"tested_on": "Raji", "assay": "Dark cytotoxicity against human Raji cells after 72 hrs by MTT assay", "assay_type": "cell-based"}, "[4]": {"tested_on": "HeLa", "assay": "Dark cytotoxicity against human HeLa cells after 72 hrs by MTT assay", "assay_type": "cell-based"}, "[5]": {"tested_on": "NHDF", "assay": "Dark cytotoxicity against human NHDF cells after 72 hrs by MTT assay", "assay_type": "cell-based"}, "[6]": {"tested_on": "HCT-116", "assay": "Photocytotoxicity against human HCT116 cells expressing wild type p53 assessed as combination index incubated for 24 hrs followed by light irradiation measured after 24 hrs by MTS assay in presence of ALA", "assay_type": "functional", "how_it_was_run": "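HCT 116+/+ cells were treated with TSC at a range of concentrations plus ALA held at 1 mM. PpIX was irradiated at varied light doses, with doses increased in constant ratio. CI was calculated by the Chou–Talalay method as the summed doses in the combination divided by the dose of each therapy alone giving the same cytotoxic effect.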"}, "[7]": {"tested_on": "HCT-116", "assay": "Induction of 5-aminolevulinic acid-induced cellular PpIX formation in human HCT116 cells expressing wild type p53 at 50 uM by fluorescence plate reader analysis", "assay_type": "functional, cell-based"}, "[8]": {"tested_on": "HCT-116", "assay": "Photocytotoxicity against human HCT116 cells expressing wild type p53 incubated for 24 hrs followed by light irradiation measured after 24 hrs by MTS assay in presence of ALA and FeCl3", "assay_type": "functional, cell-based"}, "[9]": {"tested_on": "HCT-116", "assay": "Induction of ROS generation in human HCT116 cells expressing wild type p53 at 4 uM after 24 hrs by spectrophotometry", "assay_type": "functional, cell-based"}, "[10]": {"assay": "Ratio of IC50 for human HCT116 cells expressing wild type p53 to IC50 for human NHDF cells", "assay_type": "cell-based, HCT-116", "settings": "HCT116 cells expressing wild type p53 and NHDF cells, read-out: Ratio IC50"}, "[11]": {"tested_on": "HCT-116", "assay": "Cytotoxicity against human HCT116 cells expressing wild type p53 assessed as cell death at 50 uM", "assay_type": "cell-based", "settings": "hct-116, 50 µM"}, "[12]": {"tested_on": "HCT-116", "assay": "Induction of ROS generation in human HCT116 cells expressing wild type p53 at 8 nM after 24 hrs by spectrophotometry", "assay_type": "functional, cell-based"}, "[13]": {"assay": "Ratio of IC50 for p53-deficient human HCT116 cells to IC50 for human Raji cells", "assay_type": "cell-based", "settings": "hct-116"}, "[14]": {"tested_on": "HCT-116", "assay": "Induction of ROS generation in human HCT116 cells expressing wild type p53 at 1.6 nM after 24 hrs by spectrophotometry", "assay_type": "functional, cell-based"}},
  "note": "Calls of active or inactive are those of the source. No cut-off for these calls is given here.",
  "data": [
    {"smiles": "CCN1CCN(C(=S)N/N=C/c2ccccc2O)CC1", "values": [
      {"measurement": "IC50", "setting": "[1]", "value": "> 20", "unit": "µM"},
      {"measurement": "IC50", "setting": "[2]", "value": "> 20", "unit": "µM"},
      {"measurement": "IC50", "setting": "[3]", "value": "> 10", "unit": "µM"},
      {"measurement": "IC50", "setting": "[4]", "value": "> 20", "unit": "µM"},
      {"measurement": "IC50", "setting": "[5]", "value": "> 20", "unit": "µM"},
      {"measurement": "CI", "setting": "[6]", "value": 0.95},
      {"measurement": "Activity", "setting": "[7]", "value": "inactive"},
      {"measurement": "Activity", "setting": "[8]", "value": "Active"}
    ]},
    {"smiles": "NC(=S)N/N=C/c1ncccc1N", "note": "[TRIAPINE]", "values": [
      {"measurement": "IC50", "setting": "[1]", "value": 1.23, "unit": "µM"},
      {"measurement": "CI", "setting": "[6]", "value": 0.85},
      {"measurement": "Activity", "setting": "[8]", "value": "Active"},
      {"measurement": "Activity", "setting": "[9]", "value": "Active"}
    ]},
    {"smiles": "Oc1cccc2ccc(/C=N/NC(=S)N3CCOCC3)nc12", "values": [
      {"measurement": "IC50", "setting": "[1]", "value": 0.00384, "unit": "µM"},
      {"measurement": "IC50", "setting": "[2]", "value": 0.0168, "unit": "µM"},
      {"measurement": "IC50", "setting": "[3]", "value": 0.0212, "unit": "µM"},
      {"measurement": "IC50", "setting": "[4]", "value": 0.176, "unit": "µM"},
      {"measurement": "IC50", "setting": "[5]", "value": "> 10", "unit": "µM"},
      {"measurement": "CI", "setting": "[6]", "value": 0.08},
      {"measurement": "selectivity ratio", "setting": "[10]", "value": 2770},
      {"measurement": "Activity", "setting": "[11]", "value": "Toxic"},
      {"measurement": "Activity", "setting": "[8]", "value": "Active"},
      {"measurement": "Activity", "setting": "[12]", "value": "Active"}
    ]},
    {"smiles": "CN(C)C(=S)N/N=C/c1c(O)ccc2cccnc12", "values": [
      {"measurement": "IC50", "setting": "[1]", "value": "> 20", "unit": "µM"},
      {"measurement": "IC50", "setting": "[2]", "value": "> 20", "unit": "µM"},
      {"measurement": "IC50", "setting": "[5]", "value": "> 20", "unit": "µM"},
      {"measurement": "CI", "setting": "[6]", "value": 6.08},
      {"measurement": "Activity", "setting": "[7]", "value": "inactive"},
      {"measurement": "Activity", "setting": "[8]", "value": "Active"}
    ]},
    {"smiles": "S=C(NN=C(c1ccccn1)c1ccccn1)N1CCN(c2ccccc2)CC1", "values": [
      {"measurement": "IC50", "setting": "[1]", "value": 0.00081, "unit": "µM"},
      {"measurement": "IC50", "setting": "[2]", "value": 0.00076, "unit": "µM"},
      {"measurement": "IC50", "setting": "[3]", "value": 0.00032, "unit": "µM"},
      {"measurement": "IC50", "setting": "[4]", "value": 0.57, "unit": "µM"},
      {"measurement": "IC50", "setting": "[5]", "value": 0.00173, "unit": "µM"},
      {"measurement": "CI", "setting": "[6]", "value": 0.47},
      {"measurement": "Ratio IC50", "setting": "[13]", "value": 2.4},
      {"measurement": "Activity", "setting": "[11]", "value": "Toxic"},
      {"measurement": "Activity", "setting": "[8]", "value": "Active"},
      {"measurement": "Activity", "setting": "[14]", "value": "Active"}
    ]},
    {"smiles": "CC(=O)N(O)CCCCCNC(=O)CCC(=O)N(O)CCCCCNC(=O)CCC(=O)N(O)CCCCCN", "note": "[DEFEROXAMINE]", "values": [
      {"measurement": "IC50", "setting": "[1]", "value": "> 200", "unit": "µM"},
      {"measurement": "IC50", "setting": "[2]", "value": "> 200", "unit": "µM"},
      {"measurement": "CI", "setting": "[6]", "value": 1.01},
      {"measurement": "Activity", "setting": "[7]", "value": "inactive"},
      {"measurement": "Activity", "setting": "[8]", "value": "Active"}
    ]}
  ]
}
